ChEMBL document CHEMBL1129996, “1-Aryl-3,5-dihydro-4H-2,3-benzodiazepin-4-ones: novel AMPA receptor antagonists” (J Med Chem, 1997)
Several values for one entry are separate records, joined by “and”; a condition that tells them apart may be missing. Equal values may be shown once.

Assays:
Mus musculus [1] = species on record: Mus musculus; assay: Audiogenic seizures after concomitant treatment with Flumazenil (24.72 uM) in DBA / 2 mice clonic phase; type: functional
Mus musculus [2] = assay: Anticonvulsant activity against tonic phase of the audiogenic seizures in DBA / 2 mice 30 min after ip administration at a dose range 10-100 uM/kg; type: functional; settings: 0.5 h
How it was run: (§1)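 Groups of 10 DBA/2 mice of either sex; drug ip (0.1 mL/10 g) as fresh solution in 50% DMSO/50% saline, 30 min before auditory stimulation (12-16 kHz, 109 dB, 60 s or until tonic extension) under perspex dome after 60 s habituation. Latency and incidence of wild running, clonic and tonic phases scored; ED50 (95% confidence limits) by Litchfield-Wilcoxon.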

Mus musculus [3] = species on record: Mus musculus; assay: Audiogenic seizures after concomitant treatment with Flumazenil (8.24 uM) in DBA / 2 mice clonic phase; type: functional
Mus musculus [4] = assay: Anticonvulsant activity against the maximal electroshock in Swiss mice after 45 minutes pretreatment at a dose range uM/kg; type: functional
How it was run: (§2)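 Swiss mice dosed ip in 50% DMSO/50% saline 45 min before ear-clip electroshock (50 mA, 20 ms pulses, 35 Hz, 400 ms). Protection = abolition of tonic hindlimb extension. Usually 4-5 doses with 8-10 mice each; ED50 (95% confidence limits) by Litchfield-Wilcoxon.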

Mus musculus [5] = species on record: Mus musculus; assay: Pentylenetetrazole-induced seizures in Swiss mice after 45 min pretreatment at a dose range 10-150 uM / kg (95% confidence limits); type: functional
Mus musculus [6] = species on record: Mus musculus; assay: Audiogenic seizures after concomitant treatment with Flumazenil (24.72 uM) in DBA / 2 mice tonic phase; type: functional
[7] = Therapeutic index it is the ratio between TD50 and ED50 (from the clonic phase of the audiogenic seizures); settings: read-out: TI
How it was run: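 Therapeutic index computed as rotarod TD50 divided by ED50 for the clonic phase of audiogenic seizures in DBA/2 mice.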

Mus musculus [8] = assay: Anticonvulsant activity against the clonic seizures induced by icv injection of AMPA in DBA / 2 mice at a dose range of 10-200 uM / kg (95% confidence limits); type: functional; settings: central
[9] = Relative lipophilicity of compound; type: physicochemical; settings: reversed-phase TLC, acetone/water 2:1
How it was run: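 Reversed-phase TLC type lipophilicity: plates dried 105 °C 1 h, mobile phase acetone:water 2:1, 1 µL of 3 mg/mL CHCl3 solution spotted; five runs with varied positions, mean Rf converted as Rm = log[(1/Rf) - 1].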

Mus musculus [10] = assay: Anticonvulsant activity against the tonic seizures induced by icv injection of AMPA in DBA / 2 mice at a dose range of 10-200 uM/kg; type: functional; settings: central
Mus musculus [11] = assay: Audiogenic seizures after pretreatment with Aniracetam in DBA / 2 mice tonic phase at a dose range of 10-200 uM/kg; type: functional
How it was run: (§3)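 DBA/2 mice pretreated with aniracetam 50 nmol icv 60 min before auditory testing, with ip 2,3-benzodiazepine; audiogenic clonic and tonic phases scored; ED50 by Litchfield-Wilcoxon.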

Mus musculus [12] = assay: Audiogenic seizures after pretreatment with Aniracetam in DBA / 2 mice clonic phase at a dose range of 10-200 uM/kg; type: functional; how it was run: as §3
[13] = Motor toxicity in 50% of mice on locomotion assessed by Rotarod test following 30 min ip administration; type: organism-based; settings: mouse, in vivo
How it was run: (§4)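 Male Swiss mice (20-26 g, 48-54 days), groups of 10, trained on rotarod (3 cm, 8 rpm); tested 30 min after ip dosing. Impairment = failure to stay on for 2 min; TD50 (95% confidence limits) by Litchfield-Wilcoxon.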

Mus musculus [14] = assay: Anticonvulsant activity against clonic phase of the audiogenic seizures in DBA / 2 mice 30 min after ip administration at a dose range 10-100 uM/kg; type: functional; settings: 0.5 h; how it was run: as §1
Mus musculus [15] = species on record: Mus musculus; assay: Audiogenic seizures after concomitant treatment with Flumazenil (8.24 uM) in DBA / 2 mice tonic phase; type: functional
Mus musculus [16] = assay: Anticonvulsant activity against tonic phase of the audiogenic seizures in DBA / 2 mice 30 min after ip administration at a dose range 10-66 uM/kg; type: functional; settings: 0.5 h; how it was run: as §1
Mus musculus [17] = assay: Anticonvulsant activity against clonic phase of the audiogenic seizures in DBA / 2 mice 30 min after ip administration at a dose range 10-66 uM/kg; type: functional; settings: 0.5 h; how it was run: as §1
Mus musculus [18] = assay: Anticonvulsant activity against clonic phase of the audiogenic seizures in DBA / 2 mice 30 min after ip administration at a dose range 33-133 uM/kg; type: functional; settings: 0.5 h; how it was run: as §1
Mus musculus [19] = assay: Anticonvulsant activity against tonic phase of the audiogenic seizures in DBA / 2 mice 30 min after ip administration at a dose range 33-133 uM/kg; type: functional; settings: 0.5 h; how it was run: as §1
Mus musculus [20] = assay: Anticonvulsant activity against the maximal electroshock in Swiss mice after 45 minutes pretreatment at a dose range 33-200 uM/kg; type: functional; how it was run: as §2
Mus musculus [21] = assay: Anticonvulsant activity against tonic phase of the audiogenic seizures in DBA / 2 mice 30 min after ip administration at a dose range 33-200 uM/kg; type: functional; settings: 0.5 h; how it was run: as §1
Mus musculus [22] = assay: Anticonvulsant activity against clonic phase of the audiogenic seizures in DBA / 2 mice 30 min after ip administration at a dose range 33-200 uM/kg; type: functional; settings: 0.5 h; how it was run: as §1
Mus musculus [23] = assay: Pentylenetetrazole-induced seizures in Swiss mice after 45 min pretreatment at a dose range 33-200 uM/kg; type: functional
Mus musculus [24] = assay: Anticonvulsant activity against tonic phase of the audiogenic seizures in DBA / 2 mice 30 min after ip administration at a dose range 10-120 uM/kg; type: functional; settings: 0.5 h; how it was run: as §1
Mus musculus [25] = assay: Anticonvulsant activity against clonic phase of the audiogenic seizures in DBA / 2 mice 30 min after ip administration at a dose range 10-120 uM/kg; type: functional; settings: 0.5 h; how it was run: as §1
Mus musculus [26] = assay: Anticonvulsant activity against the maximal electroshock in Swiss mice after 45 minutes pretreatment at a dose range 10-150 uM/kg; type: functional; how it was run: as §2
[27] = Motor toxicity in 50% of mice on locomotion assessed by Rotarod test following 30 min ip administration (95% confidence limits); type: organism-based; settings: mouse, in vivo; how it was run: as §4
Mus musculus [28] = assay: Anticonvulsant activity against tonic phase of the audiogenic seizures in DBA / 2 mice 30 min after ip administration at a dose range 33-66 uM/kg; type: functional; settings: 0.5 h; how it was run: as §1
Mus musculus [29] = assay: Anticonvulsant activity against clonic phase of the audiogenic seizures in DBA / 2 mice 30 min after ip administration at a dose range 33-66 uM/kg; type: functional; settings: 0.5 h; how it was run: as §1

## COc1cc2c(cc1OC)C(c1ccc(N)cc1)=NN(C)C(=O)C2
Mus musculus [1]
  ED50: 45.9 µmol/kg
Mus musculus [2]
  ED50: 43.7 µmol/kg and 14.2 mg/kg
Mus musculus [3]
  ED50: 51.2 µmol/kg
Mus musculus [4]
  ED50: 57.2 µmol/kg
Mus musculus [5]
  ED50: 70.8 µmol/kg
Mus musculus [6]
  ED50: 32.2 µmol/kg
[7]
  therapeutic index (TD50/ED50): 3.2
Mus musculus [8]
  ED50: 72.1 µmol/kg
[9]
  Rm: -0.374
Mus musculus [10]
  ED50: 62.4 µmol/kg
Mus musculus [11]
  ED50: 112 µmol/kg
Mus musculus [12]
  ED50: 141 µmol/kg
[13]
  TD50 at 0.5 h: 159 µmol/kg
Mus musculus [14]
  ED50: 50.2 µmol/kg and 16.3 mg/kg
Mus musculus [15]
  ED50: 38.5 µmol/kg

## COc1cc2c(cc1OC)C(c1cccc(N)c1)=NN(C)C(=O)C2
Mus musculus [16]
  ED50: 30.6 µmol/kg and 9.94 mg/kg
Mus musculus [17]
  ED50: 36.8 µmol/kg and 11.9 mg/kg
[9]
  Rm: -0.327

## COc1ccc2c(c1)CC(=O)N(C)N=C2c1ccccc1
Mus musculus [18]
  ED50: 117 µmol/kg and 32.8 mg/kg
Mus musculus [19]
  ED50: 99.1 µmol/kg and 27.8 mg/kg
[9]
  Rm: 0.189

## COc1ccc2c(c1)CC(=O)NN=C2c1ccccc1
Mus musculus [20]
  ED50: 73.4 µmol/kg
Mus musculus [21]
  ED50: 64.8 µmol/kg and 17.2 mg/kg
[7]
  therapeutic index (TD50/ED50): 2.6
[9]
  Rm: -0.052
Mus musculus [22]
  ED50: 75.5 µmol/kg and 20 mg/kg
Mus musculus [23]
  ED50: 98.2 µmol/kg
[13]
  TD50 at 0.5 h: 197 µmol/kg

## COc1cc2c(cc1OC)C(c1ccc(N(C(C)=O)C(C)=O)cc1)=NN(C(C)=O)C(=O)C2
Mus musculus [2]
  ED50: 43.9 µmol/kg and 19.2 mg/kg
[9]
  Rm: -0.673
Mus musculus [14]
  ED50: 56.8 µmol/kg and 24.8 mg/kg

## COc1cc2c(cc1OC)C(c1ccc([N+](=O)[O-])cc1)=NNC(=O)C2
Mus musculus [24]
  ED50: > 120 µmol/kg and > 44 mg/kg
Mus musculus [25]
  ED50: > 120 µmol/kg and > 44 mg/kg
Mus musculus [26]
  ED50: > 150 µmol/kg
Mus musculus [5]
  ED50: > 150 µmol/kg
[9]
  Rm: -0.096
[27]
  TD50 at 0.5 h: > 150 µmol/kg

## COc1cc2c(cc1OC)C(c1ccccc1)=NN(C(C)=O)C(=O)C2
Mus musculus [2]
  ED50: 72.1 µmol/kg and 24.4 mg/kg
[7]
  therapeutic index (TD50/ED50): 1.8
[9]
  Rm: -0.052
[13]
  TD50 at 0.5 h: 181 µmol/kg
Mus musculus [14]
  ED50: 101 µmol/kg and 33.3 mg/kg

## COc1cc2c(cc1OC)C(c1ccc(Cl)cc1)=NN(C)C(=O)C2
[9]
  Rm: 0.25
Mus musculus [28]
  ED50: 38.6 µmol/kg and 13.3 mg/kg
Mus musculus [29]
  ED50: 41.2 µmol/kg and 14.2 mg/kg

## COc1cc2c(cc1OC)C(c1cccc([N+](=O)[O-])c1)=NN(C)C(=O)C2
Mus musculus [24]
  ED50: > 120 µmol/kg and > 44 mg/kg
Mus musculus [25]
  ED50: > 120 µmol/kg and > 44 mg/kg
[9]
  Rm: 0.052
